Assay results gathered from unrelated publications.
Target: Myosin-IIIa (MYO3A, Homo sapiens, UniProt Q8NEV4)

| SMILES | observed | technique | concentration | remaining binding [%] |
| --- | --- | --- | --- | --- |
| CC1CCCN1c1nccc(-c2cnn3ncccc23)n1 (stereo not drawn) | binding | – | 1 µM | 100 |
| FC(F)(F)c1ccc2c(c1)nc(-c1cccnc1)n2C1CC1 | cell-free assay | competition with immobilised ligand | 1 µM | 100 |
| F[C@@H]1CCN(c2nccc(-c3cnn4ncccc34)n2)C1 | binding | – | 1 µM | 93 |
| CNC(=O)[C@@H]1CC[C@@H](n2c(-c3ccc4cnccc4c3)nc3ccc(C(=O)NCc4cccc(C(N)=O)c4)cc32)C1 | binding | competition with immobilised ligand | 1 µM | 100 |
| c1cncc(-c2cccc(Nc3nccc(NC4CCCCC4)n3)c2)c1 | binding | competition with immobilised ligand | 10 µM | 99 |
| O=C(O)c1cc(-c2ccc(C3CCNCC3)cc2)c2ccc(-c3ccc(C(F)(F)F)cc3)cc2c1 | binding | competition with immobilised ligand | 1 µM | 100 |
| COc1cnc(Nc2cccc(S(N)(=O)=O)c2)nc1N1CCN(c2ccccc2)C(=O)C1 | binding | competition with immobilised ligand | 1 µM | 100 |
| CN(C)c1nccc(-c2cnc3ncccn23)n1 | binding | – | 1 µM | 90 |
| CCC(=O)N[C@H]1CC[C@@H](C(=O)N(C)c2ccc(-c3nc4ccccc4o3)cc2)C1 | cell-free assay | competition with immobilised ligand | 1 µM | 100 |
| O=C(c1ccc(Nc2ncc(Cl)c(-c3ccc(Cl)s3)n2)cc1)N1CCC(N2CCCC2)CC1 | binding | competition with immobilised ligand | 1 µM | 81 |
| C=CC(=O)N1CCC(C(=O)NCC(=O)N2CCN(c3nc(-c4cnc(N)nc4C(F)F)nc(N4CCOCC4)n3)CC2)CC1 | binding | competition with immobilised ligand | 1 µM | 100 |
| O=C(NCCCN1CCOCC1)c1ccc(Nc2ncc(Cl)c(-c3ccc(Cl)s3)n2)cc1 | binding | competition with immobilised ligand | 1 µM | 95 |
| COc1ccnn2ncc(-c3ccnc(N(C)C)n3)c12 | binding | – | 1 µM | 96 |
| Cc1nccc(COC(=O)N2C[C@@H]3[C@@H](CNC(=O)c4ccc5[nH]nnc5c4)[C@@H]3C2)n1 | binding | competition with immobilised ligand | 1 µM | 99 |
| Cc1cnc(Nc2ccc(C(=O)N3CCC(N4CCCC4)CC3)cc2)nc1-c1cc2ccccc2s1 | binding | competition with immobilised ligand | 1 µM | 85 |
| COc1ncc2cc3ccccc3nc2c1C#N | binding | competition with immobilised ligand | 5 µM | 100 |
| C[C@@H]1CCN(c2nccc(-c3cnn4ncccc34)n2)C1 | binding | – | 1 µM | 100 |
| CCC(=N\O)/C(C)=C/c1ccc(F)cc1 | cell-free assay | competition with immobilised ligand | 1 µM | 100 |
| CN(CCCC(F)(F)F)c1nccc(-c2cnn3ncccc23)n1 | binding | – | 1 µM | 78 |
| CCCCN(CCCC)C(=O)CN1C[C@@H](c2cc(OC)c3c(c2)OCO3)[C@H](C(=O)O)[C@H]1CC(C)(C)CCC | cell-free assay | competition with immobilised ligand | 1 µM | 100 |
| O=C(NCC1CCOCC1)c1n[nH]cc1NC(=O)c1c(F)cccc1F | binding | competition with immobilised ligand | 1 µM | 88 |
